Three molecules from ChEMBL document CHEMBL3259516, “Structure-based design and synthesis of bicyclic fused-pyridines as MEK inhibitors” (Bioorg Med Chem Lett, 2014) can be followed below.

Where only a bound is given, the exact number is not on record here.

In data set [1] the target is T1, Dual specificity mitogen-activated protein kinase kinase 1 (Homo sapiens, UniProt Q02750). Kind of data set: Inhibition of MEK1 (unknown origin).
Data set [2] in a line: Half life in beagle dog at 1 mg/kg, po. The format is ADME, organism-based, Canis lupus familiaris. Also noted: dose 1 mg/kg, route oral. The note with it: in vivo.
Data set [3] in a line: Plasma protein binding in human. In kind it is ADME, cell-free. The note with it: read-out: PPB (converted).
Data set [4] is described as follows: AUC in beagle dog at 1 mg/kg, iv. Also noted: dose 1 mg/kg, route intravenous. The note with it: plasma. The format is ADME, organism-based, Canis lupus familiaris.
Data set [5] can be described thus: Inhibition of CYP450 (unknown origin) up to 50 uM. In kind it is ADME. The note with it: human.
Data set [6] in a line: Half life in beagle dog at 1 mg/kg, iv. The format is ADME, organism-based, Canis lupus familiaris. Also noted: dose 1 mg/kg, route intravenous. The note with it: in vivo.
The nature of data set [7]: AUC in beagle dog at 1 mg/kg, po. Also on record: dose 1 mg/kg, route oral. In kind it is ADME, organism-based, Canis lupus familiaris. The note with it: plasma.
A short description of data set [8]: Clearance in rat liver microsomes. The format is ADME. As to conditions: read-out: CLH. (In general: Liver microsomes are vesicles of endoplasmic reticulum, rich in cytochrome P450 enzymes.)
The nature of data set [9]: AUC in rat at 5 mg/kg, po. The format is ADME, organism-based. Also noted: dose 5 mg/kg, route oral. The note with it: plasma.
Data set [10] is described as follows: Cmax in rat at 5 mg/kg, po. In kind it is ADME, organism-based. Also noted: dose 5 mg/kg, route oral. The note with it: in vivo.
The next data set relates to COLO 205. Nature of the data set: Antitumor activity against human COLO205 cells xenografted in mouse assessed as tumor growth inhibition at 3 mg/kg, po qd for 14 days relative to control. The format is functional. As to conditions: COLO 205, 336 h, read-out: TGI; call rule not given here. Put shortly:
(§1)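 Human colorectal Colo-205 xenografts in mice; test agent given by oral gavage at 3.0 mg/kg once daily for 14 days. Tumor growth inhibition scored relative to control, and body weight followed in all animals throughout the study.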

The nature of data set [11]: Oral bioavailability in beagle dog at 1 mg/kg. In kind it is ADME, organism-based, Canis lupus familiaris. The note with it: in vivo.
A short description of data set [12]: Half life in rat at 5 mg/kg, po. In kind it is ADME, organism-based. Also on record: dose 5 mg/kg, route oral. As to conditions: in vivo.
Data set [13] is described as follows: Cmax in beagle dog at 1 mg/kg, po. The format is ADME, organism-based, Canis lupus familiaris. Also noted: dose 1 mg/kg, route oral. As to conditions: in vivo.
Data set [14] can be described thus: Clearance in human liver microsomes. In kind it is ADME. As to conditions: read-out: CLH.
For the next data set, the system named is Mus musculus. Kind of data set: Toxicity in mouse xenografted with human COLO205 cells assessed as change in body weight at 3 mg/kg, po qd for 14 days. In kind it is organism-based, COLO 205. Also noted: dose 3 mg/kg, route oral. The note with it: in vivo, 336 h. Put shortly:
as §1
Background: In xenograft studies the graft and the host belong to different species.

In data set [15] the target is T1, Dual specificity mitogen-activated protein kinase kinase 1. Nature of the data set: Inhibition of MEK1 in human COLO205 cells. The format is cell-based, COLO 205.

T1 sequence (Q02750 whole entry): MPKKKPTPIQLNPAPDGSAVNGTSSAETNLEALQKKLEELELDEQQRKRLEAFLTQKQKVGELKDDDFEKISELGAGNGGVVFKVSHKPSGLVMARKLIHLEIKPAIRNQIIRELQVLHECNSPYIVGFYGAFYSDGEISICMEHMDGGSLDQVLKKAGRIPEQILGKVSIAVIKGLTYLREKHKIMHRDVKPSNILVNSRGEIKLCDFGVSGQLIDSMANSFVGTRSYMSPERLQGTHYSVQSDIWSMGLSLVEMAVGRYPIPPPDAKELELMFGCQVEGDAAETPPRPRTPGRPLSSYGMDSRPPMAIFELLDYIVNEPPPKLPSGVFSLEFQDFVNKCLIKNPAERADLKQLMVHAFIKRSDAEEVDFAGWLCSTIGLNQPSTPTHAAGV

The IC50 is the concentration at which inhibition is half-maximal. A lower IC50 goes with higher potency. As to `O=C(NC[C@H](O)CO)c1ncncc1Nc1ccccc1F`, the IC50 in [1] is more than 1000 nM.
One may read the half-life as how long it takes for the measured level to halve. A high value points to slow decline. In general, AUC refers to concentration integrated over time. Low readings indicate low exposure, high ones high exposure. As a reminder, the Cmax is the peak of the concentration-time curve. One may read the bioavailability as the share of a dose that reaches the circulation, judged against a reference dose that is usually intravenous. Lower therefore signals little systemic uptake. Take `O=c1c2c(Nc3ccc(I)cc3F)cncc2cnn1C[C@H](O)CO`: the results for the half-life in data set [2], in data set [6] and in data set [12] were 4.88 h, 3.11 h and 5.56 h, respectively. Also, the fraction unbound in [3] was 0.033. The area under the curve (AUC) in data set [4] amounted to 1190 ng·h/mL; in [7], 510 ng·h/mL; in [9] it was 4890 ng·h/mL. The “inhibition (INH)” value in data set [5] is “Not Active”. For the same molecule, the microsomal CLint in data set [8] was found to be 2.38 µL/min/mg; in data set [14], 1.25 µL/min/mg. The peak concentration (Cmax) in data set [10] came out at 1080 ng/mL; in data set [13] it was 117 ng/mL. Besides, the inhibition in vivo at 3 mg/kg with COLO 205 was determined as 59.5%. In [11], this molecule yielded a bioavailability of 43%. In addition, in the data set on Mus musculus, the Activity result is recorded as “Non-toxic”.
As to `Cn1c(=O)c(F)c(Nc2ccc(I)cc2F)c2c(=O)n(C[C@@H](O)CO)cnc21` [TAK-733], the concentration for half-maximal inhibition (IC50) in data set [15] came out at 6.92 nM; in data set [1], 1.79 nM.
